Screens (PubChem BioAssay)
The list is not random: actives were taken first. Their share in the collection is about 1.9%.
LMPTP inh = blocks human LMPTP phosphatase; inhibition, % at 20 µM; P24666; 360,000 compounds, 0.22% hits; recombinant LMPTP-A, OMFP fluorogenic substrate, fluorescence intensity;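 active = compounds that cut the enzyme signal by at least half of the control window in the single-dose screen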;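 also: plate controls were DMSO wells with enzyme plus substrate for no effect and substrate without enzyme for full effect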
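Buffer or medium: Bis-Tris pH 6.0, DTT, detergent; Assay system: LMPTP-A enzyme; Quantity: 0.625 nM enzyme; Detection: endpoint fluorescence intensity; Times: 50 min dark incubation at room temperature; Controls: substrate-only low control, DMSO enzyme-plus-substrate high control; Doses: single 20 µM dose; Read-out: percent inhibition versus substrate-only and uninhibited controls; Reagent: 400 µM OMFP.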
STEP inh = STEP (human) phosphatase inhibition; recombinant STEP, OMFP fluorogenic substrate, fluorescence; inhibition, % at 20 µM; P54829; 360,000 compounds, 0.25% hits;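 active = inhibition at 20 µM, scaled per plate between control wells, above about 37%, limit read from the data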;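 also: 0% = DMSO with enzyme and substrate and 100% = substrate only without enzyme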
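Assay system: isolated STEP enzyme. Buffer or medium: pH 6.0 Bis-Tris with DTT and Tween 20. Also added: fluorogenic phosphatase substrate OMFP at 25 µM final. Dosing: 20 µM, 1% DMSO. Timing: 20 min reaction, room temperature, in the dark. Measured by: fluorescence intensity, excitation 480 nm, emission 540 nm. Evaluation: normalized % inhibition.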
CSN inh = inhibitors of human CSN-mediated cullin deneddylation. Q92905. inhibition, % at 12.5 µM. Purified CSN, SCF-Nedd8-OG deneddylation, fluorescence polarization. 360,000 compounds, 0.38% hits;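 active = pattern-corrected inhibition above about 35%, with an unprinted fluorescence ratio check between 0.5 and 1.5, limit read from the data, passing the limit was not always enough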;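 also: 0% = enzyme with substrate and 100% = substrate without enzyme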
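Material: human Csn5 produced in HEK293T cells; Input: enzyme 0.24 nM; Reagent: SCFSkp2-Nedd8OG substrate at 10 nM final; Dosing: 12.5 µM compound; Incubation: 90 min reaction at room temperature; Detection: fluorescence polarization of the substrate; Evaluation: % inhibition of substrate cleavage by Csn5; Control set: substrate-only high control, full reaction low control.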
SUMO1 PPI mod = alters human SUMO1 binding to SIM partners; AID 602429; SUMO1 binding to a labelled peptide, TR-FRET, 1 h; inhibition, % at 20 µM; P63165; 360,000 compounds, 0.33% hits; in the data active = inhibition above about 37%
Scp-1 inhibitor = Scp-1 (human) phosphatase inhibition. Q9GZU7. Recombinant Scp1, phosphopeptide, malachite green phosphate absorbance. inhibition, % at 20 µM. 340,000 compounds, 0.88% hits;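 active = inhibition above about 50% at 20 µM, limit read from the data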;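 also: plate controls were DMSO wells with enzyme for no effect and wells lacking enzyme for full effect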
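Material: truncated SCP-1 phosphatase (76-261aa) / Buffer or medium: 50 mM Tris acetate pH 5.5, 0.005% Tween-20, 10 mM MgCl2 / Compound dosing: one concentration, 20 µM, with 1.0% DMSO / Incubation: 45 min room-temperature reaction, 5 min colour, 30 min stabiliser / Detection: colorimetric free-phosphate detection, absorbance 630 nm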
DNMT1 inh = blocks human DNA methyltransferase DNMT1. 360,000 compounds, 0.83% hits. DNMT1 molecular beacon, Hinp1I cleavage, fluorescence. P26358. inhibition (reported as % activation of signal), % at 10 µM; in the data active = inhibition above about 50%
* hit, by the source's call; / = no result shown.

SMILES	LMPTP inh	STEP inh	CSN inh	SUMO1 PPI mod	Scp-1 inhibitor	DNMT1 inh
COC(=O)C1=C(COc2ccccc2)NC(=O)NC1c1ccc(Br)cc1 (stereo not drawn)	1	0	16	75*	41	0
CN1CCN(C(=S)C(=O)NCc2ccccc2)CC1	-1	-1	2	-4	-2	-3
CC1CN(C(=O)C(C)OC(=O)c2ccc3ncsc3c2)CC(C)O1 (stereo not drawn)	-2	-2	-8	7	-4	2
Cc1cccc(NC(=O)CSc2ccc(-c3ccco3)nn2)c1	0	-1	-4	-5	-4	-11
C[C@@H]1CN([C@@H](C)CO)C(=O)c2cc(Br)cnc2O[C@H]1CN(C)S(=O)(=O)c1cccs1	0	-4	1	2	/	5
CCCCn1c(NS(=O)(=O)c2ccccc2)c(S(=O)(=O)c2ccc(C)cc2)c2nc3ccccc3nc21	25	2	57*	48*	-11	80*
CC(=O)c1cccc(NC(=O)c2cccc3c(-c4cccc(C(N)=O)c4)coc23)c1	2	1	22	49*	/	-5
COc1ccccc1NC(=O)CCCC(=O)OCC(F)(F)C(F)F	-1	2	3	-3	-2	9
Cc1csc(NC(=O)c2cccs2)n1	0	2	0	-2	-7	1
CCCCS(=O)(=O)N1CCCC(C(=O)Oc2ccccc2)C1 (stereo not drawn)	-2	2	-4	4	-4	-3
O=C(N/N=C/c1ccc2nccnc2c1)c1ccc(Br)cc1	0	-1	-3	-22	36	1
CCc1nn2c(=O)cc(COc3ccc(NC(=O)c4ccco4)cc3)nc2s1	1	-2	3	4	8	1
CCOc1ccccc1CNc1ccc(O)cc1	11	4	11	69*	-4	17
N#CC1=C(N)N(c2ccc(F)cc2)C2=C(C1c1ccc(O)cc1)S(=O)(=O)CC2 (stereo not drawn)	2	-3	43*	2	-4	-19
Cc1ccccc1Nc1nn2c(=O)c3ccccc3nc2s1	1	2	-4	22	-20	-5
CCOC(=O)C1=CCC(c2ccc(C)cc2)N(S(=O)(=O)c2ccc(C)cc2)C1 (stereo not drawn)	2	4	-3	8	/	-5
COC(=O)[C@@]12CCCCN1[C@H](c1ccc(SC3CCCCC3)c(OC)c1)[C@@H]1C(=O)N(C)C(=O)[C@@H]12	2	3	1	4	-11	-7
COc1ccc2cc1Oc1ccc(cc1)C[C@H]1c3c(cc(OC)c4c3Oc3c(ccc5c3[C@H](C2)N(C)CC5)O4)CCN1C	68*	6	0	-28	4	-36
COc1cc(OC)c(OC)cc1/C=C1\Oc2cc(OS(C)(=O)=O)ccc2C1=O	10	5	55*	-11	41	11
CCc1nc2ccccc2[nH]c1=O	-1	-1	-2	-10	-14	-9
CN1/C(=C/C=C/c2n(C)c3cc([N+](=O)[O-])c([N+](=O)[O-])cc3[n+]2C)C(C)(C)c2ccccc21	58*	24	11	-16	/	6
Nc1ccccc1C#CC(=O)c1ccccc1	4	2	8	-12	-1	43
C[C@H](NC(=O)c1cc2c(cn1)[nH]c1ccccc12)C(=O)O	2	90*	-3	3	-13	1
CCc1nn(C(CC)C(=O)NCc2cccc(OC)c2OC)c(=O)c2cc3occc3n12 (stereo not drawn)	2	-1	-2	-2	-11	-2
CCn1c(=NC(=O)c2ccc(S(=O)(=O)N3CCOCC3)cc2)sc2cccc(OC)c21	2	-3	3	43*	-13	-7
SMILES	LMPTP inh	STEP inh	CSN inh	SUMO1 PPI mod	Scp-1 inhibitor	DNMT1 inh
O=C(/C=C/c1ccco1)NC(=S)Nc1ccc(C(=O)O)cc1	0	28	23	26	52*	91*
CCOc1ccc(NC(=O)CNC(=O)c2nn(-c3ccc(OC)c(OC)c3)c(=O)c3ccccc23)cc1	2	4	6	-21	-10	6
CCOc1ccccc1CN1CCN(Cc2nc3c(s2)CCCC3)CC1CCO (stereo not drawn)	0	-1	-4	3	-4	-5
COc1ccc(Cl)cc1C(=O)NNC(=O)CNC(=O)c1ccc(C)s1	-2	-2	-3	7	-8	-3
O=C(Nc1ccc(Cl)cc1)Nc1nnc(-c2ccncc2)s1	60*	10	24	9	3	-16
Cc1ccsc1-c1nc(C(N)=O)c2[nH]c(=O)n(-c3ccc(Cl)cc3)c2n1	11	1	7	16	7	55*
COCCCNC(=O)c1cccc2c(-c3cccc(C(N)=O)c3)coc12	-1	-2	-1	6	/	1
COc1cccc(CN(C)C(=O)/C=C/c2ccc(S(=O)(=O)N3CCCCCC3)cc2)c1	-1	1	4	-11	0	-4
C/C(=N/NC(=O)c1cc(-c2ccc(Cl)s2)[nH]n1)c1ccco1	0	-2	4	2	-7	-9
COc1cccc(C(O)c2nc(-c3cccc(C#N)c3)cs2)c1 (stereo not drawn)	1	-2	-2	6	/	-3
N#C/C(=C\C1=C(N2CCOCC2)C(=C/c2cccc([N+](=O)[O-])c2)/CC1)C(=O)Nc1ccccc1F	13	9	25	-15	-9	2
C=CCn1c2ccccc2c(=O)c2cc(C#Cc3cc(OC)cc(OC)c3)ccc21	6	0	4	-90	52*	-2
COc1ccccc1-n1c2nc3ccccc3nc2c2c(=O)n(-c3cc(C)cc(C)c3)cnc21	2	3	-2	-26	6	-2
Cc1c(C(=O)OCCOC(C)C)[nH]c2c1C(=O)CC(c1ccco1)C2 (stereo not drawn)	59*	1	12	15	49	32
Cn1c2ccccc2c(=O)c2cc(C#Cc3ccccn3)ccc21	11	4	-2	-15	58*	26
COc1ccc(-n2c(C)c3c(OC)cccc(=O)c3c2C)cc1	4	1	5	-13	-8	-12
CCCCN1C(=O)C(=O)NC[C@@H]1CC1CCCCC1	7	/	-4	45*	/	/
COc1cc2c3c(cccc3c1)C(=O)N(CCN1CCCC1)C2=O	21	-2	-7	-30	/	73*
COCCn1ccc2c(OCC(=O)NCCc3ccccc3)cccc2c1=O	0	-2	-9	8	-5	0
Cn1c(=O)c2ncn(CC(=O)NCCOc3ccccc3)c2n(C)c1=O	-1	-2	-4	0	-8	4
NC(=O)c1c(NC(=O)c2ccccc2)sc2c1CCN(Cc1ccccc1)C2	1	-18	46*	-3	8	6
